In PMC2585546 (Bioorganic & medicinal chemistry, 2008):

Tests used:
RNA A [1] = experiment: Thiazole orange fluorescent intercalator displacement; assay type: binding; details: read-out: Dissociation constants (FID); apparent KD from IC50, competitive model; 50 mM Bis-Tris·HCl pH 7.0, 100 mM NaCl, 10 mM MgCl2, 50 nM thiazole orange, 100 nM RNA A, 25 °C; average of three independent measurements ± SD
RNA C = experiment: Thiazole orange fluorescence enhancement on RNA binding; details: thiazole orange 2.6 µM, RNA 2 µM
Outline: (§1)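 Fold rise in thiazole orange fluorescence, with the dye at 2.6 µM and each RNA at 2 µM. RNA A is an in vitro selected aptamer stem-loop, used as supplied. RNA B (human pre-miRNA 23b sequence) and control stem-loop RNA C were 2'-ACE-deprotected (100 mM acetic acid, TEMED to pH 3.8, 60 °C, 30 min), phenol/chloroform-extracted, ethanol-precipitated and kept in water at −20 °C.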

RNA A [2] = experiment: Thiazole orange fluorescence enhancement on RNA binding
RNA B = experiment: Thiazole orange fluorescence enhancement on RNA binding; set-up: species or system human; details: thiazole orange 2.6 µM, RNA 2 µM
Outline: as §1

| Kd (RNA A [1]) [µM] | Fold enhancement of thiazole orange fluorescence by control RNA C (RNA C) [fold] | Fold stimulation of thiazole orange fluorescence by RNA A (RNA A [2]; thiazole orange 50 nM, RNA A 100 nM) [fold] | Fold enhancement of thiazole orange fluorescence by RNA A (RNA A [2]; thiazole orange 2.6 µM, RNA 2 µM) [fold] | Fold enhancement of thiazole orange fluorescence by RNA B (RNA B) [fold] | Compound |
| --- | --- | --- | --- | --- | --- |
| > 60 |  |  |  |  | NC[C@@H]1O[C@H](O[C@H]2[C@@H](O)[C@H](O[C@H]3[C@@H](O)[C@H](N)C[C@H](N)[C@H]3O[C@H]3O[C@H](CN)[C@@H](O)[C@H](O)[C@H]3N)O[C@@H]2CO)[C@H](N)[C@@H](O)[C@@H]1O [compound 7, neomycin] |
| > 100 |  |  |  |  | NC[C@H]1O[C@H](O[C@H]2[C@H](O)[C@@H](O[C@H]3O[C@H](CO)[C@@H](O)[C@H](N)[C@H]3O)[C@H](N)C[C@@H]2N)[C@H](O)[C@@H](O)[C@@H]1O [compound 8, kanamycin] |
|  | 96 | ~20 | 2308 | 977 | CN1C(=Cc2cc[n+](C)c3ccccc23)Sc2ccccc21 [thiazole orange] |
